Data reported in ChEMBL document CHEMBL4130370, “Discovery of 5,6-diaryl-1,2,4-triazines hybrids as potential apoptosis inducers” (Eur J Med Chem, 2017).

What was measured:
Assay type in all cases: functional, cell-based
[1] = tested on: PC-3; assay: Antiproliferative activity against human PC3 cells after 48 hrs by MTT assay; settings: PC-3, 48 h
Procedure, shortened: (§1)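 Cells exposed to compounds for 48 h, then read by MTT. IC50 is the concentration giving 50% inhibition of tumour cell proliferation, taken from dose-response curves. Values are means±SD of three independent experiments. 5-FU was the reference drug.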

[2] = tested on: ECa-109 cell line; assay: Antiproliferative activity against human EC109 cells after 48 hrs by MTT assay; settings: ECa-109, 48 h; procedure, shortened: as §1
[3] = tested on: MGC-803; assay: Antiproliferative activity against human MGC803 cells after 48 hrs by MTT assay; settings: MGC-803, 48 h; procedure, shortened: as §1
[4] = tested on: SK-N-SH; assay: Antiproliferative activity against human SK-N-SH cells after 48 hrs by MTT assay

Row | SMILES | IC50 [1] | IC50 [2] | IC50 [3] | IC50 [4]
1 | c1ccc(-c2nnc(SCc3cn(Cc4ccc5ccccc5c4)nn3)nc2-c2ccccc2)cc1 | > 100 µM | > 100 µM | > 100 µM | 
2 | COc1ccc(Cn2cc(CSc3nnc(-c4ccccc4)c(-c4ccccc4)n3)nn2)cc1 | 27.5 µM | 28.4 µM | 22.7 µM | 
3 | O=C(/C=C/c1ccc(OCCCn2cc(CSC3=NCCS3)nn2)cc1)c1ccc(Br)cc1 |  |  |  | 8.16 µM
4 | Brc1ccc(Cn2cc(CSc3nnc(-c4ccccc4)c(-c4ccccc4)n3)nn2)cc1 | 22 µM | > 100 µM | > 100 µM | 
5 | NS(=O)(=O)c1ccc(-n2cc(CSc3nnc(-c4ccccc4)c(-c4ccccc4)n3)nn2)cc1 | > 100 µM | > 100 µM | > 100 µM | 
6 | O=c1[nH]cc(F)c(=O)[nH]1 [FLUOROURACIL] | 12.9 µM | 56.2 µM | 9.79 µM | 
7 | C#CCSc1nnc(-c2ccccc2)c(-c2ccccc2)n1 | > 100 µM | > 100 µM | > 100 µM | 
8 | c1ccc(Cn2cc(CSc3nnc(-c4ccccc4)c(-c4ccccc4)n3)nn2)cc1 | 15.6 µM | 11.1 µM | 11.3 µM | 
